From ChEMBL document CHEMBL4725354 (J Med Chem, 2020)
The source made the active and inactive calls. The calls are words filed in the database; no cut-off is given here.

Legend:
[1] = target: T1, Broad substrate specificity ATP-binding cassette transporter ABCG2 (Homo sapiens, UniProt Q9UNQ0); assay: Inhibition of human ABCG2 expressed in MDCK2 cells co-expressing GFP preincubated for 15 mins followed by pheophorbideA addition and measured after 2 hrs by flow cytometric analysis; type: cell-based, MDCK-II
T1 sequence (Q9UNQ0 whole entry): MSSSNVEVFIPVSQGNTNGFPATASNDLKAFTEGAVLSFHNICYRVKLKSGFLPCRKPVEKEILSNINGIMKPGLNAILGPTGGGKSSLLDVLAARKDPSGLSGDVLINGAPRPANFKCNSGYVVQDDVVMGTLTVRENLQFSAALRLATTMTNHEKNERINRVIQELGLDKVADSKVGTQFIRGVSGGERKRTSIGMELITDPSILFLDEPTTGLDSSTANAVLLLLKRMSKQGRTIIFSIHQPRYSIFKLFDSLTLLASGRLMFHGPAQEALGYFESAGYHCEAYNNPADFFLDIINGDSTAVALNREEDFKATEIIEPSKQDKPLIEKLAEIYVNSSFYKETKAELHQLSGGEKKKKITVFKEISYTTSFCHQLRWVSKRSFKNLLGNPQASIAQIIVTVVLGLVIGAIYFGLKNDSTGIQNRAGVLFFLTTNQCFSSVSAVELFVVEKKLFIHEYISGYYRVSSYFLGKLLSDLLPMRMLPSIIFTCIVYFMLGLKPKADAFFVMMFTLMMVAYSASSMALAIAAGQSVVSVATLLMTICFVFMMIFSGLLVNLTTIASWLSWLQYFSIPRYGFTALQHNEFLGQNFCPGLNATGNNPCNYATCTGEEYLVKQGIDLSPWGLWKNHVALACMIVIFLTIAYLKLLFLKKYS
In short: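 Pheophorbide A added to 0.5 µM final and incubated 2 h. Read by flow cytometry (ex 488, em 695/50 nm); GFP expression checked at 525/30 nm. IC50 from 3- or 4-parameter logistic fit.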

ABCB1 = assay: Therapeutic ratio of GI50 for Growth inhibition of A2780/ADR cells over expressing human ABCB1 to IC50 for inhibition of human ABCB1 expressed in A2780/ADR cells preincubated for 30 mins followed by calcein AM addition and measured every 60 secs for 60 mins by fluorescence assay; settings: A2780/ADR cells overexpressing human ABCB1, probe calcein AM
ABCC1 = assay: Therapeutic ratio of GI50 for Growth inhibition of MDCK2 cells over expressing human ABCC1 to IC50 for inhibition of human ABCC1 expressed in MDCK2 cells preincubated for 30 mins followed by calcein AM addition and measured every 60 secs for 60 mins by fluorescence assay; settings: dog, MDCK2 cells overexpressing human ABCC1, probe calcein AM
[2] = Cytotoxicity against MDCK cells over expressing ABCC1 assessed as reduction in cell viability after 72 hrs by MTT assay; type: ADME, cell-based, Canis lupus familiaris, MDCK-II; settings: dog, MDCK cells overexpressing ABCC1
In short: (§1)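 MTT viability assay. Compound dilutions in culture medium (3.2 to 1000 µM as prepared). About 2,000 cells per well, 72 h at 37 °C, 5% CO2. Culture medium set as 100% and 10% DMSO as 0% viability. MTT added for 1 h, formazan dissolved in DMSO, absorbance read at 570 nm with 690 nm background. GI50 from nonlinear regression of absorbance vs log concentration; at least three independent experiments, duplicates, mean ± SEM.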

[3] = Cytotoxicity against MDCK2 cells assessed as reduction in cell viability after 72 hrs by MTT assay; type: cell-based, Canis lupus familiaris, MDCK-II; settings: dog; in short: as §1
[4] = Cytotoxicity against human A2780 cells assessed as reduction in cell viability after 72 hrs by MTT assay
ABCG2 [5] = target: T2, ABCG2 (Homo sapiens, UniProt Q9UNQ0); assay: Inhibition of human ABCG2 expressed in MDCK2 cells co-expressing GFP preincubated for 15 mins followed by pheophorbideA addition and measured after 2 hrs by flow cytometric analysis relative to control; type: cell-based, MDCK-II; settings: probe pheophorbide A, read-out: Imax
T2 sequence (Q9UNQ0 whole entry): T1 sequence (Q9UNQ0 whole entry)

MDCK-II [6] = assay: Cytotoxicity against MDCK2 cells assessed as reduction in cell viability at 10 uM after 72 hrs by MTT assay; type: cell-based, Canis lupus familiaris; settings: dog
In short: (§2)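 Single-concentration screen at 10 µM in MDCK II BCRP and parental MDCK II cells. MTT assay, 72 h at 37 °C, 5% CO2. Viability referenced to culture medium (100%) and 10% DMSO (0%). Mean ± SEM of at least three independent experiments with duplicates.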

ABCG2 [7] = assay: Therapeutic ratio of GI50 for growth inhibition of MDCK2 cells over expressing human ABCG2 to IC50 for inhibition of human ABCG2 expressed in MDCK2 cells co-expressing GFP; settings: dog, MDCK2 cells overexpressing human ABCG2
[8] = target: ATP-dependent translocase ABCB1 (Homo sapiens, UniProt P08183); assay: Inhibition of human ABCB1 expressed in A2780/ADR cells preincubated for 30 mins followed by calcein AM addition and measured every 60 secs for 60 mins by fluorescence assay; type: cell-based
ATP-dependent translocase ABCB1, sequence (P08183 whole entry): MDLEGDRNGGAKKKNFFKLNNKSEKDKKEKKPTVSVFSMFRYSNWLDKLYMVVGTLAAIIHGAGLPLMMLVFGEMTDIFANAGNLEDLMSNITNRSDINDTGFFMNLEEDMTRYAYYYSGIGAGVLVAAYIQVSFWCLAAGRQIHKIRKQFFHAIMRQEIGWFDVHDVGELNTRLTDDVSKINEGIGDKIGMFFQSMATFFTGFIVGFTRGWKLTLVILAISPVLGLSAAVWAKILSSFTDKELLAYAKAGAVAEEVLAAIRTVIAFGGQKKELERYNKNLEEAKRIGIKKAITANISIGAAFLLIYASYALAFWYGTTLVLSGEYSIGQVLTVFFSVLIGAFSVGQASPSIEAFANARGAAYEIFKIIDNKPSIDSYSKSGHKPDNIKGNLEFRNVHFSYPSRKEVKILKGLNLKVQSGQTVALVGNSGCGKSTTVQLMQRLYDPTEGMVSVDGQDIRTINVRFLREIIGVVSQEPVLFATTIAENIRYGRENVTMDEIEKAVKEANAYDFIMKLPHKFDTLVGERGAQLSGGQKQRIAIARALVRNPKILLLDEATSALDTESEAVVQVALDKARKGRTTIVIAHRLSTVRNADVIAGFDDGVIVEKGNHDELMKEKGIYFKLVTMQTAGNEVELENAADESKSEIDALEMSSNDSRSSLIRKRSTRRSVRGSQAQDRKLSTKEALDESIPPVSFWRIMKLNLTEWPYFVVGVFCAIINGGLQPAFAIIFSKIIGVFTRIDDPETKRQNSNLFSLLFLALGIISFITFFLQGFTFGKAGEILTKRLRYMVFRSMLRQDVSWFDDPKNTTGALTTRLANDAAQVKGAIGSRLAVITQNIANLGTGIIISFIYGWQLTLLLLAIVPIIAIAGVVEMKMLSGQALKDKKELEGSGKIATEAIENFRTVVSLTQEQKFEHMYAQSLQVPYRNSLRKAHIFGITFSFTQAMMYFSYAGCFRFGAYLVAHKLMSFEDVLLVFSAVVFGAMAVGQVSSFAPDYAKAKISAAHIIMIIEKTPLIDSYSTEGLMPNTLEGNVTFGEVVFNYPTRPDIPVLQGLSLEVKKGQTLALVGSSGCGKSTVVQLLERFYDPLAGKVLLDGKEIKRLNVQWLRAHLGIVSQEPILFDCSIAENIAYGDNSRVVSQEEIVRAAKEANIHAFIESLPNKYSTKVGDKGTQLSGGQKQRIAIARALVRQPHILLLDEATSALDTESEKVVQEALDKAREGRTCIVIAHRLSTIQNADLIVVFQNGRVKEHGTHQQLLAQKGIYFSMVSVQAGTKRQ
In short: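 ABCB1 in A2780/ADR cells (kept resistant by one passage in 1 µM doxorubicin every 10 passages). 30,000 cells per well in Krebs-HEPES buffer, preincubated 30 min at 37 °C with inhibitor. Calcein AM added from a 3.125 µM solution. Fluorescence (ex 485, em 520 nm) read every 60 s for 60 min. Initial linear slopes vs log concentration fitted to give IC50.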

MDCK-II [9] = assay: Cytotoxicity against MDCK2 cells over expressing human ABCG2 at 10 uM assessed as reduction in cell viability after 72 hrs by MTT assay; type: ADME, cell-based, Canis lupus familiaris; settings: dog; in short: as §2
[10] = Cytotoxicity against MDCK2 cells over expressing human ABCG2 assessed as reduction in cell viability after 72 hrs by MTT assay; type: ADME, cell-based, Canis lupus familiaris, MDCK-II; settings: dog, MDCK2 cells overexpressing human ABCG2; in short: as §1
[11] = Cytotoxicity against human A2780/ADR cells over expressing ABCB1 assessed as reduction in cell viability after 72 hrs by MTT assay; type: ADME, cell-based; settings: A2780/ADR cells overexpressing ABCB1; in short: as §1
MDCK-II [12] = assay: Cytotoxicity against MDCK2 cells over expressing human ABCG2 assessed as reduction in cell viability at 0.5 uM by after 3 days by MTT assay; type: functional, cell-based; settings: Canis lupus familiaris, time 3.0 day
[13] = Up regulation of ABCG2 in MDCK2 cells at 0.5 uM after 7 days by Western blot analysis; type: functional, Canis lupus familiaris, MDCK-II; settings: time 7 day
In short: (§3)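 ABCG2-GFP MDCK II cells seeded in T25 flasks (86,000 for 4 days, 17,200 for 7 days). Exposed to modulator (10 nM) and/or SN-38 (0.5 µM) for 4 or 7 days. 15 µg protein run on stain-free 10% SDS-PAGE and transferred to PVDF. Probed with BXP-21 (1:200, overnight, 4 °C) and HRP secondary, ECL detection. Bands normalised to total protein and to the untreated control; one-sample t-test.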

[14] = Up regulation of ABCG2 in MDCK2 cells at 0.5 uM after 4 days by Western blot analysis; type: functional, Canis lupus familiaris, MDCK-II; settings: time 4 day; in short: as §3
[15] = Effect on total ABCG2 in MDCK2 cells at 0.5 uM after 4 to 7 days by Western blot analysis; type: ADME, cell-based, Canis lupus familiaris; settings: dog, mdck-ii, time 4-7 day; in short: as §3

Structure (SMILES) | IC50 [1] [µM] | selectivity ratio (ABCB1) | selectivity ratio (ABCC1) | GI50 at 72 h [2] [µM] | GI50 at 72 h [3] [µM] | GI50 at 72 h [4] [µM] | Emax at 2 h (ABCG2 [5]) [%] | Activity (MDCK-II [6]) | selectivity ratio (ABCG2 [7]) | IC50 [8] [µM] | Activity (MDCK-II [9]) | GI50 at 72 h [10] [µM] | GI50 at 72 h [11] [µM] | Activity (MDCK-II [12]) | fold change (FC) [13] | fold change (FC) [14] | Activity [15]
Cc1cc(Nc2ccc3ncccc3c2)nc(-c2ccccc2)n1 | 0.151 | 5.6 | 4.9 | 35.4 | 38.4 | 22.6 | 79 | Non-Toxic | 279 | 5.13 | Non-Toxic | 42.1 | 28.9 | – | – | – | –
CCc1c2c(nc3ccc(O)cc13)-c1cc3c(c(=O)n1C2)COC(=O)C3(O)CC (configuration not stated) | – | – | – | – | – | – | – | – | – | – | – | – | – | inactive | 5 | 2 | Non-Toxic
